According to ChEMBL document CHEMBL1134357, “Heterobifunctional ligands: practical chemoenzymatic synthesis of a cell adhesive glycopeptide that interacts with both selectins and integrins” (J Med Chem, 2001):

Tests used:
[1] = target: T1, E-selectin (Homo sapiens) (UniProt P16581); experiment: Binding affinity of compound against selectin E was determined
T1 sequence (whole entry): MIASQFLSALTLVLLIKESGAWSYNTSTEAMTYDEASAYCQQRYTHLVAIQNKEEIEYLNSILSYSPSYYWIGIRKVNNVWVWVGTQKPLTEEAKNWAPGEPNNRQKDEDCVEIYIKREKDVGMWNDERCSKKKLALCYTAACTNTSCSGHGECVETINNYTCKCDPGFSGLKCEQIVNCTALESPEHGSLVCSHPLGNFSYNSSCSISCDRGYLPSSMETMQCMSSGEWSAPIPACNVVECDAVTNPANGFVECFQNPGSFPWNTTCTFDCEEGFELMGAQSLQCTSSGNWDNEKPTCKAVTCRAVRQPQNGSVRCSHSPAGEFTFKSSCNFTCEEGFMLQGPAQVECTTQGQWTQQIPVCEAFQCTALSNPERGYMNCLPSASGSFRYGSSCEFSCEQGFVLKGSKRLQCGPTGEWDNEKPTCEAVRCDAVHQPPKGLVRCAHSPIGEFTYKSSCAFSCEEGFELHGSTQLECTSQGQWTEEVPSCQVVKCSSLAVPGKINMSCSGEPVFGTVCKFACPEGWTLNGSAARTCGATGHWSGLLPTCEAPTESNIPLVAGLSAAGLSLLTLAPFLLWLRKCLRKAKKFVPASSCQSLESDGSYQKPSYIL
Method in brief: (§1)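 SPR (IAsys): recombinant soluble human E-, P- or L-selectin is coupled to a BS3-activated aminosilane cuvette and the surface blocked with BSA. Binding is run in 10 mM PBS, 1 mM CaCl2, pH 7.2, at 25 °C. Ligand solution (0.01 mL into 0.2 mL total) is monitored for 20 min, and kinetic and equilibrium constants are derived from the binding curves.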

[2] = Dissociation constant of compound against selectin P was determined; method in brief: as §1
[3] = Dissociation constant of compound against selectin L was determined; method in brief: as §1
[4] = Dissociation constant of compound against selectin E was determined; method in brief: as §1
[5] = target: T2, P-selectin (Homo sapiens) (UniProt P16109); experiment: Binding affinity of compound against selectin P was determined; method in brief: as §1
T2 sequence (whole entry): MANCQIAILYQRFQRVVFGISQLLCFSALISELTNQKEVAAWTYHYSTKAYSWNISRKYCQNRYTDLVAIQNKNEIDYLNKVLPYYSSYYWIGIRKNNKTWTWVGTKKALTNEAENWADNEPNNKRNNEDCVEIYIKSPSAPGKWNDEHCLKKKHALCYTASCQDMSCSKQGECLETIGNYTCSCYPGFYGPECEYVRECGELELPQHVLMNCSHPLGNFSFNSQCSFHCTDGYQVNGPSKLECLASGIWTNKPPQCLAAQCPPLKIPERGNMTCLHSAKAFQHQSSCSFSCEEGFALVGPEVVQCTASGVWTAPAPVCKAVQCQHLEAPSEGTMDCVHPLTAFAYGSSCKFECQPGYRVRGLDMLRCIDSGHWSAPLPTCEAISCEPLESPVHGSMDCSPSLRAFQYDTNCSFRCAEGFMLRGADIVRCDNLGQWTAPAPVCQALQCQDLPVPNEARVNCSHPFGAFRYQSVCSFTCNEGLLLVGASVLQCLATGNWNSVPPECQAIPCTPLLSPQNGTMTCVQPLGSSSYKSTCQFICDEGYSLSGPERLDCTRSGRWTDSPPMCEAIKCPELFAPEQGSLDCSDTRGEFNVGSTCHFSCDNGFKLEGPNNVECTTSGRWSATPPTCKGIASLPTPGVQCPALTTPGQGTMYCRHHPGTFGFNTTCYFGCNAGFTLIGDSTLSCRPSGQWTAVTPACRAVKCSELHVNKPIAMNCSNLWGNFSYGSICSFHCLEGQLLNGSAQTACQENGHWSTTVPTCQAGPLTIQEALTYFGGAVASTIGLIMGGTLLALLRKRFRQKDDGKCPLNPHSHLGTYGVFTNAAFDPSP

[6] = target: T3, L-selectin (Homo sapiens) (UniProt P14151); experiment: Binding affinity of compound against selectin L was determined; method in brief: as §1
T3 sequence (whole entry): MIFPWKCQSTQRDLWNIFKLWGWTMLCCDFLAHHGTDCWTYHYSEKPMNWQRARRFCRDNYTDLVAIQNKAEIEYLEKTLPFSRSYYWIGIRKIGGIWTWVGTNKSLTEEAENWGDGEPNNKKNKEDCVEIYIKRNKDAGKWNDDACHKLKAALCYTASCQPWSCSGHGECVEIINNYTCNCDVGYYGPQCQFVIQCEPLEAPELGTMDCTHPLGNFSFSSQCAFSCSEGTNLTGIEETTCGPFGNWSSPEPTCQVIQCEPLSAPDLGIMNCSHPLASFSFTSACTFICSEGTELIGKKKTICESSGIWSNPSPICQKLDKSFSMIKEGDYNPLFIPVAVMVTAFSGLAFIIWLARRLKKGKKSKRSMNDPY

[7] = Association constant of compound against selectin E was determined; method in brief: as §1
[8] = Association constant of compound against selectin P was determined; method in brief: as §1
[9] = Association constant of compound against selectin L was determined; method in brief: as §1

Row | Ka [1] [M⁻¹] | K diss [2] [s⁻¹] | K diss [3] [s⁻¹] | K diss [4] [s⁻¹] | Ka [5] [M⁻¹] | Ka [6] [M⁻¹] | K ass [7] [M⁻¹ s⁻¹] | K ass [8] [M⁻¹ s⁻¹] | K ass [9] [M⁻¹ s⁻¹] | Compound
1 | 6100 | 0.00092 | 0.00077 | 0.00066 | 97000 | 5400 |  |  |  | N=C(N)NCCC[C@H](N)C(=O)NCC(=O)N[C@@H](CC(=O)O)C(=O)N[C@@H](CO)C(=O)O
2 | 12000 | 0.00026 | 0.36 | 0.0017 | 880000 | 870 | 21.1 | 229.6 | 312.7 | CC(=O)N[C@H]1[C@H]([C@H](O)[C@H](O)CO)O[C@@](O[C@H]2[C@@H](O)[C@@H](CO)O[C@@H](O[C@@H]([C@H](O[C@@H]3O[C@@H](C)[C@@H](O)[C@@H](O)[C@@H]3O)[C@H](C=O)NC(C)=O)[C@H](O)CO)[C@@H]2O)(C(=O)O)C[C@@H]1O [SIALYL LEWIS X]
3 |  |  |  |  |  |  | 4 | 89.1 | 4.1 | NC(N)=NCCC[C@H](N)C(=O)NCC(=O)N[C@@H](CC(=O)O)C(=O)N[C@@H](CO)C(=O)O
